From article PMC4984525 (Cancer, 2011)
Entries after “also recorded” stand apart in the source; their conditions may differ.

Assays:
[1] = Plasma pharmacokinetics of ARRY-520; format: in vivo, human; conditions: human, plasma, intravenous
[2] = test system: relapsed or refractory AML or high-grade myelodysplastic syndromes; assay: Clinical efficacy; format: in vivo, human
Procedure, shortened: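 Open-label, multicentre dose escalation in patients ≥17 y (ECOG 0–2). Test compound given IV over 1 h, on Day 1 (from 2.5 mg/m2) or on Days 1, 3 and 5 (from 0.8 mg/m2/day). Escalation steps were 50%, then 30%. Complete and partial remissions were scored during induction and later cycles; MDS used modified IWG criteria. Hydroxyurea was allowed during days 1–14.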

[3] = test system: Peripheral blood mononuclear cells (PBMCs); assay: Pharmacodynamics: spindle morphology by confocal imaging; format: cell-based, human
[4] = test system: tumor cell; conditions: background statement; cited from earlier work
[5] = test system: HT-29; conditions: HT-29 subcutaneous xenograft, mouse; cited from earlier work
[6] = test system: HCT-116; conditions: HCT-116 subcutaneous xenograft, mouse; cited from earlier work
[7] = test system: A2780; conditions: A2780 subcutaneous xenograft, mouse; cited from earlier work
[8] = test system: K562; conditions: K562 subcutaneous xenograft, mouse; cited from earlier work
[9] = test system: HCT15; conditions: HCT15 subcutaneous xenograft, mouse; cited from earlier work
[10] = test system: multiple myeloma; conditions: cited from earlier work

Q: Which half-life ([1]; 2.5 mg/m^2, t1/2, Schedule 1, Cycle 1 Day 1, 2.5 mg/m^2 (N=3), median (min-max)) does the source give for `CON(C)C(=O)N1N=C(c2cc(F)ccc2F)S[C@@]1(CCCN)c1ccccc1` [ARRY-520] here?
A: 97.2 h

Q: And the AUC(0-t) ([1]; 3.6 mg/m^2, AUC0–24, Schedule 2, Cycle 1 Day 1, 3.6 mg/m^2 (N=1), geometric mean)?
A: 345 ng·h/mL

Q: And the AUC(0-t) ([1]; 3.6 mg/m^2, AUC0–24, Schedule 2, Cycle 1 Day 5, 3.6 mg/m^2 (N=1), geometric mean)?
A: 733 ng·h/mL

Q: And the clearance ([1]; 3.6 mg/m^2, CL, Schedule 2, Cycle 1 Day 1, 3.6 mg/m^2 (N=1), geometric mean)?
A: 187 mL/min

Q: What about the clearance ([1]; 3.6 mg/m^2, CL, Schedule 2, Cycle 1 Day 5, 3.6 mg/m^2 (N=1), geometric mean) of the same molecule?
A: 22.2 mL/min

Q: What about the Cmax ([1]; 3.6 mg/m^2, Cmax, Schedule 2, Cycle 1 Day 1, 3.6 mg/m^2 (N=1), geometric mean) of the same molecule?
A: 73.9 ng/mL

Q: And the Cmax ([1]; 3.6 mg/m^2, Cmax, Schedule 2, Cycle 1 Day 5, 3.6 mg/m^2 (N=1), geometric mean)?
A: 199 ng/mL

Q: And the MRT ([1]; 3.6 mg/m^2, MRT, Schedule 2, Cycle 1 Day 5, 3.6 mg/m^2 (N=1), median (min-max))?
A: 152 h

Q: What about the Tmax ([1]; 3.6 mg/m^2, Tmax, Schedule 2, Cycle 1 Day 1, 3.6 mg/m^2 (N=1), median (min-max)) of the same molecule?
A: 1 h

Q: What about the Tmax ([1]; 3.6 mg/m^2, Tmax, Schedule 2, Cycle 1 Day 5, 3.6 mg/m^2 (N=1), median (min-max)) of the same molecule?
A: 1.08 h

Q: And the Vd ([1]; 3.6 mg/m^2, Vss, Schedule 2, Cycle 1 Day 1, 3.6 mg/m^2 (N=1), mean)?
A: 278 L

Q: And the Vd ([1]; 3.6 mg/m^2, Vss, Schedule 2, Cycle 1 Day 5, 3.6 mg/m^2 (N=1), mean)?
A: 202 L

Q: And the half-life ([1]; 3.6 mg/m^2, t1/2, Schedule 2, Cycle 1 Day 1, 3.6 mg/m^2 (N=1), median (min-max))?
A: 18.7 h

Q: And the half-life ([1]; 3.6 mg/m^2, t1/2, Schedule 2, Cycle 1 Day 5, 3.6 mg/m^2 (N=1), median (min-max))?
A: 108 h

Q: And the AUC(0-inf) ([1]; 3.75 mg/m^2)?
A: 1480 ng·h/mL

Q: And the clearance ([1]; 3.75 mg/m^2, CL, Schedule 1, Cycle 1 Day 1, 3.75 mg/m^2 (N=1), geometric mean)?
A: 113 mL/min

Q: What about the Cmax ([1]; 3.75 mg/m^2, Cmax, Schedule 1, Cycle 1 Day 1, 3.75 mg/m^2 (N=1), geometric mean) of the same molecule?
A: 31.1 ng/mL

Q: What about the MRT ([1]; 3.75 mg/m^2, MRT, Schedule 1, Cycle 1 Day 1, 3.75 mg/m^2 (N=1), median (min-max)) of the same molecule?
A: 127 h

Q: And the Tmax ([1]; 3.75 mg/m^2, Tmax, Schedule 1, Cycle 1 Day 1, 3.75 mg/m^2 (N=1), median (min-max))?
A: 1 h

Q: What about the Vd ([1]; 3.75 mg/m^2, Vss, Schedule 1, Cycle 1 Day 1, 3.75 mg/m^2 (N=1), mean) of the same molecule?
A: 857 L

Q: And the half-life ([1]; 3.75 mg/m^2, t1/2, Schedule 1, Cycle 1 Day 1, 3.75 mg/m^2 (N=1), median (min-max))?
A: 100 h

Q: What about the AUC(0-inf) ([1]; 4.5 mg/m^2) of the same molecule?
A: 3000 ng·h/mL

Q: What about the clearance ([1]; 4.5 mg/m^2, CL, Schedule 1, Cycle 1 Day 1, 4.5 mg/m^2 (N=4), geometric mean (geometric %CV)) of the same molecule?
A: 49.2 mL/min

Q: What about the Cmax ([1]; 4.5 mg/m^2, Cmax, Schedule 1, Cycle 1 Day 1, 4.5 mg/m^2 (N=4), geometric mean (geometric %CV)) of the same molecule?
A: 53.4 ng/mL

Q: And the MRT ([1]; 4.5 mg/m^2, MRT, Schedule 1, Cycle 1 Day 1, 4.5 mg/m^2 (N=4), median (min-max))?
A: 142 h

Q: What about the Tmax ([1]; 4.5 mg/m^2, Tmax, Schedule 1, Cycle 1 Day 1, 4.5 mg/m^2 (N=4), median (min-max)) of the same molecule?
A: 1.01 h

Q: What about the Vd ([1]; 4.5 mg/m^2, Vss, Schedule 1, Cycle 1 Day 1, 4.5 mg/m^2 (N=4), mean (%CV)) of the same molecule?
A: 340 L

Q: What about the half-life ([1]; 4.5 mg/m^2, t1/2, Schedule 1, Cycle 1 Day 1, 4.5 mg/m^2 (N=4), median (min-max)) of the same molecule?
A: 100 h

Q: What about the AUC(0-inf) ([1]; 5.6 mg/m^2) of the same molecule?
A: 2520 ng·h/mL

Q: And the clearance ([1]; 5.6 mg/m^2, CL, Schedule 1, Cycle 1 Day 1, 5.6 mg/m^2 (N=2), geometric mean)?
A: 71.7 mL/min

Q: And the Cmax ([1]; 5.6 mg/m^2, Cmax, Schedule 1, Cycle 1 Day 1, 5.6 mg/m^2 (N=2), geometric mean)?
A: 49.6 ng/mL

Q: What about the MRT ([1]; 5.6 mg/m^2, MRT, Schedule 1, Cycle 1 Day 1, 5.6 mg/m^2 (N=2), median (min-max)) of the same molecule?
A: 131 h

Q: And the Tmax ([1]; 5.6 mg/m^2, Tmax, Schedule 1, Cycle 1 Day 1, 5.6 mg/m^2 (N=2), median (min-max))?
A: 0.959 h

Q: And the Vd ([1]; 5.6 mg/m^2, Vss, Schedule 1, Cycle 1 Day 1, 5.6 mg/m^2 (N=2), mean)?
A: 515 L

Q: What about the half-life ([1]; 5.6 mg/m^2, t1/2, Schedule 1, Cycle 1 Day 1, 5.6 mg/m^2 (N=2), median (min-max)) of the same molecule?
A: 92.5 h

Q: And the clearance ([1]; CL, Schedule 1, Cycle 1 Day 1, Schedule Total (N=10), geometric mean (geometric %CV))?
A: 56 mL/min

Q: What about the clearance ([1]; CL, Schedule 2, Cycle 1 Day 1, Schedule Total (N=18), geometric mean (geometric %CV)) of the same molecule?
A: 119 mL/min

Q: And the clearance ([1]; CL, Schedule 2, Cycle 1 Day 5, Schedule Total (N=18), geometric mean (geometric %CV))?
A: 19.8 mL/min

Q: And the clearance ([1]; CL, range across cohorts, Schedule 1, Cycle 1)?
A: 44.8 to 113 mL/min

Q: What about the MRT ([1]; MRT, Schedule 1, Cycle 1 Day 1, Schedule Total (N=10), median (min-max)) of the same molecule?
A: 127 h

Q: And the Tmax ([1]; Tmax, Schedule 1, Cycle 1 Day 1, Schedule Total (N=10), median (min-max))?
A: 1 h

Q: What about the Tmax ([1]; Tmax, Schedule 2, Cycle 1 Day 1, Schedule Total (N=18), median (min-max)) of the same molecule?
A: 1 h

Q: And the Tmax ([1]; Tmax, Schedule 2, Cycle 1 Day 5, Schedule Total (N=18), median (min-max))?
A: 1 h

Q: What about the Vd ([1]; Vss, Schedule 1, Cycle 1 Day 1, Schedule Total (N=10), mean (%CV)) of the same molecule?
A: 446 L

Q: And the Vd ([1]; Vss, Schedule 2, Cycle 1 Day 1, Schedule Total (N=18), mean (%CV))?
A: 306 L

Q: And the Vd ([1]; Vss, Schedule 2, Cycle 1 Day 5, Schedule Total (N=18), mean (%CV))?
A: 191 L

Q: And the clearance ([1]; clearance, plasma PK, abstract summary)?
A: ~50 mL/min

Q: And the clearance ([1]; geometric mean CL, Schedule 1, Cycle 2, all patients, N=4)?
A: 50.3 mL/min

Q: And the MRT ([1]; median MRT, Schedule 1)?
A: 127 h

Q: And the half-life ([1]; median terminal t1/2, plasma PK, summary)?
A: > 90 h

Q: What about the half-life ([1]; t1/2, Schedule 1, Cycle 1 Day 1, Schedule Total (N=10), median (min-max)) of the same molecule?
A: 98.6 h

Q: What about the half-life ([1]; t1/2, Schedule 2, Cycle 1 Day 1, Schedule Total (N=18), median (min-max)) of the same molecule?
A: 26.1 h

Q: And the “partial response, %” value ([2]; 34 patients with efficacy data)?
A: 3%

Q: What about the “partial response, patients n” value ([2]; 34 patients with efficacy data) of the same molecule?
A: 1

Q: And the complete remissions ([2]; heavily pretreated relapsed/refractory AML or MDS)?
A: did not observe complete remissions

Q: What about the “Aberrant spindles (with misaligned DNA) in PBMCs” value ([3]; Cycle 1, Day 5, patients dosed at 1.2 mg/m^2/day (after 3 doses)) of the same molecule?
A: observed in some PBMCs; also recorded: Aberrant spindles are observed; also recorded: abnormal spindles were observed

Q: What about the “Monopolar spindles in blood mononuclear cells” value ([3]; DAPI nucleic acid stain and anti-tubulin antibodies) of the same molecule?
A: Monopolar spindles were observed

Q: And the “concentrations inducing mitotic arrest and tumor cell death” value [4]?
A: sub-nanomolar

Q: And the anti-cancer efficacy [5]?
A: demonstrated anti-cancer efficacy

Q: And the anti-cancer efficacy [6]?
A: demonstrated anti-cancer efficacy

Q: And the anti-cancer efficacy [7]?
A: demonstrated anti-cancer efficacy

Q: What about the anti-cancer efficacy [8] of the same molecule?
A: demonstrated anti-cancer efficacy

Q: And the anti-cancer efficacy [9]?
A: demonstrated anti-cancer efficacy

Q: And the “activity in xenograft models of multiple myeloma” value [10]?
A: has shown activity
